Screens (PubChem)
HTR2A ag: agonists of mouse serotonin 5-HT2A receptor (HTR2A); CHO-K1 mHTR2A beta-arrestin complementation, luminescence; percent of 30 µM serotonin response; activation, % at 7.6 µM; hit rate 0.66% among 360,000;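 active = activation above a run cutoff, the mean activation of all tested compounds plus 3 SD, cut at about 14% in these data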;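 note: 0% = plate median of compound wells and 100% = 30 µM serotonin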
APJ ag: APJ receptor agonism; P35414; activation, % at 20 µM; hit rate 0.11% among 330,000; CHO-K1 APJ PathHunter beta-arrestin, luminescence; 0% DMSO wells, 100% apelin; AID 2520;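 active = activation more than six SD over the plate average, tested at 20 µM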;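 note: 0% = DMSO alone and 100% = apelin-13 at 10 nM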
Target sequence (P35414 whole entry, looked up): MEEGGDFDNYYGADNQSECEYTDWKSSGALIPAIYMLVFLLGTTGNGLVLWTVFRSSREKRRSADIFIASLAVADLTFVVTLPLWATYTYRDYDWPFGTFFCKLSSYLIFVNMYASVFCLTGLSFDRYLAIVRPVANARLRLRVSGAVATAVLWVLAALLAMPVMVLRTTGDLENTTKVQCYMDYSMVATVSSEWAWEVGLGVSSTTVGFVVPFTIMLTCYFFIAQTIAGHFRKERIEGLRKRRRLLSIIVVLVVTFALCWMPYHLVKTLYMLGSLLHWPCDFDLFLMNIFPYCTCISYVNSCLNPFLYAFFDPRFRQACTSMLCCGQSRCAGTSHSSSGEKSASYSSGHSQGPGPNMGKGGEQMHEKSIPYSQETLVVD
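Assay system: CHO-K1 cells stably expressing ProLink-tagged human APJ and arrestin–beta-gal acceptor. Compound dosing: 20 µM single point, 1% DMSO. Times: 16-18 h seeding, 90 min dark compound exposure, 60 min detection. Detection: beta-gal luminescence. Evaluation: APJ–arrestin association signal. Controls: negative DMSO alone, positive Apelin-13 at 10 nM.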
EBI2 block: blocks human EBI2 receptor beta-arrestin signaling; P32249; EBI2 beta-arrestin recruitment, luminescence, 7a,25-OHC stimulated; inhibition, % at 5 µM; hit rate 0.81% among 360,000; in the data active = inhibition above about 38%;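 note: enzyme fragment complementation signal reports receptor beta-arrestin coupling in cells; 0% = agonist plus DMSO wells and 100% = wells without agonist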
Target sequence (P32249 whole entry, looked up, the tested form may be a part): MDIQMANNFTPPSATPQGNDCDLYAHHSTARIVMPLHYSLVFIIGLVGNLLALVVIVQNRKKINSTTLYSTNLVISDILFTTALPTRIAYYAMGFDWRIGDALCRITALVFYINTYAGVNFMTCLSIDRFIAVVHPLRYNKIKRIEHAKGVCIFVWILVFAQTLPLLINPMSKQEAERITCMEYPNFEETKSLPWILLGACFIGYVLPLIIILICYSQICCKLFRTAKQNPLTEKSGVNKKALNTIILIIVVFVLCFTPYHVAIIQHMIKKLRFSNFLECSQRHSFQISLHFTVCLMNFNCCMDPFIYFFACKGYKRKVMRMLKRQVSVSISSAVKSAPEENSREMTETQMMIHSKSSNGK
APJ antag: APJ receptor antagonism; CHO-K1 APJ beta-arrestin complementation, luminescence; hit rate 0.32% among 330,000; P35414; AID 2521; inhibition, % at 20 µM;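 active = inhibition above about 40% at 20 µM, limit read from the data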;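 note: cells challenged with 10 nM apelin-13 agonist together with compound; plate controls were apelin-13 plus DMSO wells for no effect and DMSO wells lacking apelin-13 for full effect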
CXCR6 block: CXCR6 (human) receptor inhibition; O00574; CHO-K1 PathHunter CXCR6 beta-arrestin, luminescence; inhibition, % at 20 µM; hit rate 0.36% among 360,000; AID 602244; in the data active = inhibition above about 34%, passing the limit was not always enough;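 note: antagonist mode with CXCL16 agonist at 10 nM final; 0% = 10 nM CXCL16 with DMSO and 100% = unstimulated wells without agonist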
CCR6 antagonist: CCR6 (human) receptor antagonism. P51684. CHO-K1 CCR6 PathHunter beta-arrestin, luminescence, CCL20-stimulated. inhibition, % at 20 µM. hit rate 0.49% among 340,000. AID 493098;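 active = compounds whose inhibition of the agonist-driven luminescence signal at 20 µM reaches about 50%, limit read from the data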;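 note: cells stimulated with CCL20 at 14 nM final; plate controls were DMSO with CCL20 for no effect and DMSO without agonist for full effect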
OPRM1 ag: OPRM1 agonism in mouse HTR2A counterscreen; shares compounds with HTR2A ag; U2OS OPRM1 beta-arrestin PathHunter, luminescence; DMSO 0%, DAMGO 9.3 µM 100%; activation, % at 9.3 µM; hit rate 5.3% among 2,300; AID 624380;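 active = mean activation above the mean of DMSO-only wells plus 3 SD, cut at about 0.5% in these data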
m5-HT2A ag conf: confirmation of mouse HTR2A serotonin receptor agonists; CHO-K1 PathHunter beta-arrestin recruitment, luminescence; DMSO 0%, 30 µM serotonin 100%; hit rate 19% among 2,300; shares compounds with HTR2A ag; AID 624381; activation, % at 7.6 µM;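 active = mean activation across triplicates above the hit threshold derived in the original primary screen, cut at about 15% in these data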
Starred values were filed as active, the others as inactive; / = not tested or not shown. Hits are enriched below; roughly 2.2% of the tested compounds scored in any of these assays.

SMILES | HTR2A ag | APJ ag | EBI2 block | APJ antag | CXCR6 block | CCR6 antagonist | OPRM1 ag | m5-HT2A ag conf
CCOC(=O)N1CCN(Cc2ccc(OCC(O)CN3CCCCC3)cc2)CC1 (stereo not given) | 33.1* | -2.1 | -4.9 | 18.3 | -1.5 | 9.2 | 0.1 | 70.7*
Cc1cccc(C)c1N1C(=O)c2ccccc2NC(=O)C1C(=O)NCC(C)C (stereo not given) | 0.8 | / | -7.6 | / | / | / | / | /
COc1cccc(CN(C(=O)Cc2c[nH]c3ccccc23)C(C(=O)NC2CCCCC2)c2ccc(C)o2)c1 (stereo not given) | 3.7 | -0.4 | 4.9 | -17.6 | 1.3 | 20.9 | / | /
O=C(CN1CCCCCC1)Nc1ccccc1Cl | -2.4 | -0.5 | 1.0 | 9.7 | 6.3 | 22.1 | / | /
O=C(CN1C(=O)c2cccnc2Oc2ccc(Cl)cc21)Nc1ccccc1F | 18.5* | -4.2 | 2.5 | -1.8 | 5.5 | 10.4 | -0.5 | 3.1
COc1ccccc1CNCC(O)(c1ccc(Cl)cc1)c1ccc(Cl)cc1 | 21.9* | -3.7 | 18.5 | 11.7 | 11.9 | 28.5 | -0.2 | 7.9
COc1cccc(C(=O)NCCS(=O)(=O)N2CCC(C)CC2)c1 | 14.4* | -5.6 | -0.1 | -3.0 | -7.2 | 2.7 | -0.5 | -4.7
COC(=O)c1cccc(CC2(C)C(=O)Nc3cc(-c4ccccc4Cl)ccc32)c1 (stereo not given) | 2.6 | / | 1.2 | / | 9.6 | / | / | /
C[C@@H]1CN([C@H](C)CO)C(=O)c2cc(NS(=O)(=O)c3ccc(F)cc3)ccc2O[C@@H]1CN(C)Cc1ccc(Cl)c(Cl)c1 | 20.9* | -0.7 | 10.4 | -7.9 | -7.0 | 5.8 | -0.2 | 6.8
O=S(=O)(Cc1ccccc1)C(c1ccccc1)S(=O)(=O)Cc1ccccc1 | 1.0 | / | -0.3 | / | -1.6 | / | / | /
Cc1cc(NCCCN2CCOCC2)n2ncc(-c3ccc(Cl)cc3)c2n1 | -3.2 | -0.2 | 18.0 | 15.1 | -6.8 | 17.2 | / | /
COc1ccc(OC)c(NC(=O)CS(=O)(=O)Cc2ccccc2)c1 | 1.1 | -2.0 | 1.9 | -53.4 | -7.3 | 4.5 | / | /
NC(=S)n1[nH]c(-c2ccc([N+](=O)[O-])cc2)c(N=Nc2ccc(Cl)cc2)c1=O | 1.3 | / | 26.3 | / | 24.3 | 45.1 | / | /
COc1ccccc1-c1noc2c1C(=O)N(Cc1cn(-c3ccccc3OC)nn1)CC2 | 10.2 | / | -9.1 | / | -1.1 | / | / | /
CCC1=C(OC(=O)N(CC)CC)N2C(=O)OC(=NCC3CC3)[C@]2(C)[C@H]2C1=CC[C@H]1C(=O)N(CC)C(=O)[C@H]12 | 16.3* | 5.6 | -7.5 | 3.2 | 2.5 | 14.0 | -0.3 | 0.3
Cc1ccc(C)c(C(O)c2ncc(-c3ccc(Cl)cc3)[nH]2)c1 (stereo not given) | -0.9 | / | 1.9 | / | -4.7 | / | / | /
CCOC(=O)[C@]12CCCC=C1N(Cc1ccc(Cl)cc1Cl)C(=O)[C@H](CC(=O)N1CCN(C(=O)c3ccco3)CC1)C2 | -1.2 | / | 16.3 | / | 9.3 | / | / | /
Cc1ccc(C)c(C(=O)CCC(=O)Nc2cccnc2)c1 | 15.1* | -4.0 | -6.2 | 17.3 | 0.8 | 12.3 | -0.5 | -0.3
Cc1ccc(-c2nc3ccccc3c(=O)n2O)cc1 | -0.9 | 2.8 | 8.0 | -6.6 | 3.9 | 7.6 | / | /
CCCNC(=O)C1(C)CCN(Cc2ccc(OC)c3ccccc23)C1 (stereo not given) | -5.3 | / | 2.9 | / | 2.4 | / | / | /
CCS(=O)(=O)C1=NN2C(=N)/C(=C\c3ccc(SCc4ccco4)o3)C(=O)N=C2S1 | 17.6* | / | -7.7 | / | -3.0 | 8.9 | 2.2* | 13.2
CNC(=O)c1ccc(CNC(=O)OCC(F)(F)F)cc1 | 25.3* | 5.5 | 3.5 | -17.8 | -5.8 | -22.0 | -0.1 | 2.1
Cc1cc(C)cc(CC(=O)N2CCC2(C)C(=O)NS(=O)(=O)c2ccc(C#N)cc2)c1 (stereo not given) | 15.7* | / | -8.8 | / | -2.3 | / | -0.7 | -2.6
c1ccc2c(c1)ccc1nnc(-c3ccc4c(c3)OCO4)n12 | 18.5* | -1.6 | -2.9 | 20.4 | 5.5 | 11.4 | -0.5 | 0.1
O=S(=O)(NCCc1ccccc1)c1cccs1 | -2.4 | 1.2 | -0.7 | -9.4 | 3.2 | 15.0 | / | /
SMILES | HTR2A ag | APJ ag | EBI2 block | APJ antag | CXCR6 block | CCR6 antagonist | OPRM1 ag | m5-HT2A ag conf
O=S(=O)(c1ccc(NC(=S)NC23CC4CC(CC(C4)C2)C3)cc1)N1CCCCC1 | -0.1 | / | 37.1 | / | -2.5 | / | / | /
O=[N+]([O-])c1c(Nc2ccccc2)ccc2nonc12 | 23.1* | 7.8 | 4.2 | 8.7 | -18.8 | -0.6 | -0.3 | -4.0
CC1(C(=O)Nc2ccc3[nH]ncc3c2)CCN1C(=O)Cc1ccc(-c2ccccc2)cc1 (stereo not given) | -5.2 | / | 10.6 | / | -6.8 | / | / | /
O=C(c1ccc(-c2ccc([N+](=O)[O-])cc2)o1)N1CCCCCCC1 | 15.1* | -0.5 | 16.2 | -0.3 | 5.7 | 28.9 | -0.6 | -5.6
CCNc1nc(-c2sc(NC(=O)C(C)(C)C)nc2C)c(-n2cc(-c3ccccc3)nn2)s1 | 8.6 | / | -43.7 | / | -6.1 | / | / | /
C=C(C)c1cccc(C(C)(C)NC(=O)N2CCCCC2CC)c1 (stereo not given) | 52.9* | 2.4 | 12.6 | 9.4 | -3.2 | 10.7 | -0.7 | 17.5*
O=C(C1CCC(CNc2c(N3CCCCC3)c(=O)c2=O)CC1)N1CCCCC1 (stereo not given) | 18.7* | -3.5 | -4.5 | 10.6 | -10.0 | -6.0 | 0.0 | 2.8
Cc1ccc(OCC(=O)Nc2ccc(N(C)C)cc2)cc1 | -1.0 | -2.0 | 0.7 | -26.4 | -3.4 | 11.9 | / | /
CCOC(=O)C1=CCC(c2ccccc2C(F)(F)F)N(S(=O)(=O)c2ccc(C)cc2)C1 (stereo not given) | 0.5 | / | 3.0 | / | 3.1 | / | / | /
CN1OC[C@@H]2CN(Cc3cc(Cl)cc(Cl)c3)[C@H](c3cccc(-c4ccc(C#N)cc4)c3)C[C@@H]21 | 0.1 | / | -1.2 | / | 10.4 | / | / | /
COc1ccc(CCC(=O)NNC(=O)Cn2nc(C)cc2C)cc1 | 17.3* | -6.3 | -0.2 | -11.1 | 0.6 | -8.1 | -0.7 | -6.5
O=C(COc1ccc(Br)cc1)Nc1ccc(C(=O)Nc2ccccc2C(=O)O)cc1 | 17.7* | -0.2 | 8.5 | -13.0 | -9.7 | 18.2 | -0.4 | 5.1
O=C(CCCc1ccccc1)N1CCN(C2CCCCC2)CC1 | 25.4* | -2.2 | 8.0 | 11.3 | 0.6 | 3.3 | 0.8* | 14.3
N#Cc1ccc(Sc2ccccn2)c([N+](=O)[O-])c1 | 14.8* | 8.2 | -1.8 | -28.4 | -22.7 | -8.3 | -0.4 | -4.3
O=c1c2ccccc2nc(/C=C/c2cc(Br)ccc2O)n1CCO | 3.6 | -0.2 | 21.1 | 7.9 | -1.3 | -3.1 | / | /
